According to ChEMBL document CHEMBL1125813, “Preparation and anti-HIV activities of aurintricarboxylic acid fractions and analogues: direct correlation of antiviral potency with molecular weight” (J Med Chem, 1991):
In brackets after ≈: the same amount, converted by molar mass. Several values for one entry are separate records, joined by “and”; a condition that tells them apart may be missing. Equal values may be shown once.

How the values were obtained:
CCRF-CEM = experiment: Inhibitory concentration for cytopathicity of HIV-1 (HTLV-111B) in CEM cells; format: functional, cell-based, Homo sapiens
How it was run: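 CEM cells infected with HIV-1 (HTLV-IIIB) and cultured with compound. Protection from cytopathicity measured by XTT tetrazolium viability assay. IC50 is the concentration giving 50% inhibition. Means of two to four experiments.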

HuT78 [1] = experiment: Compound was tested for reduce the number of gaint cells in HIV-1 infected HUT-78 cells cocultured with MOLT -4 cells; format: functional, cell-based, Homo sapiens
How it was run: (§1)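 HUT-78 cells persistently infected with HIV-1 or HIV-2 cocultured with uninfected MOLT-4 (CD4+) cells alongside compound. Syncytium formation and bystander-cell destruction assessed by flow cytometry. IC50 taken as the concentration cutting giant-cell number by 50%.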

MT4 [2] = experiment: Inhibitory index for OKT4A mAb binding inhibition in MT-4 cells was determined at a concentration of 0.16 ug/ml; format: functional, Homo sapiens
How it was run: (§2)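 MT-4 cells, 200 000 in 100 µL PBS, exposed to compound for 10–20 s at 20 °C, stained with anti-OKT4A-FITC for 20 min at 4 °C, washed, formaldehyde-fixed and read by flow cytometry. Index = 1 − (MF with compound − MF IgG-FITC control)/(MF OKT4A only − MF IgG-FITC control), from mean fluorescence intensity.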

MT4 [3] = experiment: Inhibitory index for OKT4A mAb binding inhibition in MT-4 cells was determined at a concentration of 0.8 ug/ml; format: functional, Homo sapiens; how it was run: as §2
MT4 [4] = experiment: Inhibitory index for OKT4A mAb binding inhibition in MT-4 cells was determined at a concentration of 100 ug/ml; format: functional, Homo sapiens; how it was run: as §2
MT4 [5] = experiment: Inhibitory index for OKT4A mAb binding inhibition in MT-4 cells was determined at a concentration of 20 ug/ml; format: functional, Homo sapiens; how it was run: as §2
MT4 [6] = experiment: Inhibitory index for OKT4A mAb binding inhibition in MT-4 cells was determined at a concentration of 4 ug/ml; format: functional, Homo sapiens; how it was run: as §2
MT4 [7] = experiment: Inhibitory concentration for cell viability in mock-infected MT-4 cells; format: functional, cell-based; details: Homo sapiens
How it was run: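 MT-4 cells mock-infected and cultured with compound. Viability measured by MTT tetrazolium colorimetric read-out. Value is the 50% cytotoxic concentration. MT-4 data are means of at least three experiments.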

MT4 [8] = experiment: Inhibitory concentration for cytopathicity of HIV-1 (HTLV-111B) in MT-4 cells; format: functional, cell-based, Homo sapiens
How it was run: (§3)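 MT-4 cells infected with HIV-1 (HTLV-IIIB) or HIV-2 (LAV-2ROD) at 100–500-fold the dose infecting 50% of cells, then cultured with compound. Protection from cytopathicity gives the IC50 (50% inhibitory concentration). Means of at least three experiments.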

MT4 [9] = experiment: Inhibitory concentration for cytopathicity of HIV-2 (LAV-2ROD) in MT-4 cells; format: functional, cell-based, Homo sapiens; how it was run: as §3
[10] = Compound was tested for percent of OKT4A positive cells stained with normal mouse IgG-FITC at a concentration of 0.16 ug/ml; format: functional
How it was run: (§4)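 MT-4 cells, 200 000 in 100 µL PBS, exposed to compound for 10–20 s at 20 °C, then stained with anti-OKT4A-FITC for 20 min at 4 °C. Cells washed, fixed in 0.37% formaldehyde and analysed by cytofluorometry. Positive cells are those brighter than control cells stained with normal mouse IgG-FITC, which monitors nonspecific labelling.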

[11] = Compound was tested for percent of OKT4A positive cells stained with normal mouse IgG-FITC at a concentration of 0.8 ug/ml; format: functional; how it was run: as §4
[12] = Compound was tested for percent of OKT4A positive cells stained with normal mouse IgG-FITC at a concentration of 100 ug/ml; format: functional; how it was run: as §4
[13] = Compound was tested for percent of OKT4A positive cells stained with normal mouse IgG-FITC at a concentration of 20 ug/ml; format: functional; how it was run: as §4
[14] = Compound was tested for percent of OKT4A positive cells stained with normal mouse IgG-FITC at a concentration of 4 ug/mL; format: functional; how it was run: as §4
HuT78 [15] = experiment: Compound was tested for reduce the number of gaint cells in HIV-2 infected HUT-78 cells cocultured with MOLT -4 cells; format: functional, cell-based, Homo sapiens; how it was run: as §1
MT-4 (human) = experiment: Inhibitory index of HIV-1 binding to MT-4 cells was determined at a concentration of 25 ug/mL

Molecule `O=C(O)C1=CC(=C(c2ccc(O)c(C(=O)O)c2)c2ccc(O)c(C(=O)O)c2)C=CC1=O` [AURINTRICARBOXYLIC ACID] has an IC50 (CCRF-CEM; Homo sapiens, CCRF-CEM, read-out: IC50) of 2.1 µg/mL (≈ 4.97 µM), an IC50 (CCRF-CEM; ccrf-cem) of 1.2 µg/mL (≈ 2.84 µM) and an IC50 (HuT78 [1]) of 4 µg/mL (≈ 9.47 µM). The Activity (MT4 [2]) was 0, the Activity (MT4 [3]) was 0.26 and the Activity (MT4 [4]) was 0.97. The Activity (MT4 [5]) was 0.98, the Activity (MT4 [6]) was 0.91 and the IC50 (MT4 [7]) was 280 µg/mL (≈ 663 µM). The IC50 (MT4 [8]) was 1.1 µg/mL and 0.5 µg/mL, the IC50 (MT4 [9]; Homo sapiens, MT4, read-out: IC50) was 0.85 µg/mL (≈ 2.01 µM) and the IC50 (MT4 [9]; mt4) was 1.3 µg/mL (≈ 3.08 µM). It also gave an Activity [10] of 99.5, an Activity [11] of 99.2 and an Activity [12] of 2.7. It also gave an Activity [13] of 1.8, an Activity [14] of 9.2 and an IC50 (HuT78 [15]; Homo sapiens, HuT78, read-out: IC50) of 4 µg/mL (≈ 9.47 µM). It also gave an IC50 (HuT78 [15]; hut78) of 4 µg/mL (≈ 9.47 µM) and an Inhibitory index (MT-4 (human)) of 0.99.
